ChEMBL document CHEMBL1138855, “Topomimetics of amphipathic beta-sheet and helix-forming bactericidal peptides neutralize lipopolysaccharide endotoxins” (J Med Chem, 2006)
Activity calls are given as the source filed them. No cut-off for these calls is given here.

How the values were obtained:
[1] = test system: Pseudomonas aeruginosa; test: Antibacterial activity against Pseudomonas aeruginosa assessed as LPS neutralisation at 5 uM by LAL assay; assay type: functional, organism-based
[2] = test system: Escherichia coli; test: Antibacterial activity against Escherichia coli 055:B5 assessed as LPS neutralisation by LAL assay; assay type: functional, organism-based
Outline: (§1)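 LPS was used at 0.04 units: 0.01 ng for E. coli 055:B5, 0.01 ng for E. coli 0111:B4, 0.003 ng for K. pneumoniae, 0.01 ng for P. aeruginosa, 0.03 ng for S. typhimurium and 0.03 ng for S. marcescens. IC50 came from sigmoidal fits of dose-response curves.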

[3] = test system: Escherichia coli; test: Antibacterial activity against Escherichia coli 0111:B4 assessed as LPS neutralisation by LAL assay; assay type: functional, organism-based; outline: as §1
[4] = test system: Klebsiella pneumoniae; test: Antibacterial activity against Klebsiella pneumoniae assessed as LPS neutralisation by LAL assay; assay type: functional, organism-based; outline: as §1
[5] = test system: Salmonella typhimurium; test: Antibacterial activity against Salmonella Typhimurium assessed as LPS neutralisation by LAL assay at 5 uM; assay type: functional, organism-based; details: Salmonella enterica subsp. enterica serovar Typhimurium
[6] = test system: Serratia marcescens; test: Antibacterial activity against Serratia marcescens assessed as LPS neutralisation by LAL assay; assay type: functional, organism-based; outline: as §1
[7] = test system: Pseudomonas aeruginosa; test: Antibacterial activity against Pseudomonas aeruginosa assessed as LPS neutralisation by LAL assay; assay type: functional, organism-based; outline: as §1
[8] = test system: Salmonella typhimurium; test: Antibacterial activity against Salmonella Typhimurium assessed as LPS neutralisation by LAL assay; assay type: functional, organism-based, Salmonella enterica subsp. enterica serovar Typhimurium; details: Salmonella enterica; outline: as §1
[9] = test system: Mus musculus; test: Survival of Escherichia coli 055:B5 LPS-challenged C57/BL6 mouse at 5 mg/kg, ip after 120 hrs relative 10 control; assay type: functional, organism-based; design: dose 5 mg/kg
Outline: (§2)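 Male C57/BL6 mice (n = 4–8/group) received a lethal LPS dose: 500 µg for E. coli 0111:B4, 600 µg for E. coli 055:B5 and 600 µg for Salmonella. LPS was premixed with compound in 2% DMSO v/v for 30 min, then injected i.p. Controls got DMSO alone or compound alone. Survival was followed for up to 120 h, and mean survival time was compared by Student's t-test.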

[10] = test system: Mus musculus; test: Survival of Escherichia coli 0111:B4 LPS-challenged C57/BL6 mouse at 50 mg/kg, ip after 120 hrs relative to control; assay type: functional; details: route intraperitoneal; outline: as §2
[11] = test system: Mus musculus; test: Survival of Salmonella LPS-challenged C57/BL6 mouse at 50 mg/kg, ip after 120 hrs relative to control; assay type: functional; details: route intraperitoneal; outline: as §2
[12] = test system: Klebsiella pneumoniae; test: Antibacterial activity against Klebsiella pneumoniae assessed as LPS neutralisation by LAL assay at 5 uM; assay type: functional, organism-based
[13] = test system: Mus musculus; test: Survival of Escherichia coli 055:B5 LPS-challenged C57/BL6 mouse at 50 mg/kg, ip after 120 hrs relative to control; assay type: functional; details: route intraperitoneal; outline: as §2
[14] = test system: Serratia marcescens; test: Antibacterial activity against Serratia marcescens assessed as LPS neutralisation by LAL assay at 5 uM; assay type: functional, organism-based
[15] = test system: Escherichia coli; test: Antibacterial activity against Escherichia coli 0111:B4 assessed as LPS neutralisation at 5 uM by LAL assay; assay type: functional, organism-based
[16] = test system: Escherichia coli; test: Antibacterial activity against Escherichia coli 055:B5 assessed as LPS neutralisation at 5 uM by LAL assay; assay type: functional, organism-based

Row | Structure (SMILES) | Activity [1] | IC50 [2] [µM] | IC50 [3] [µM] | IC50 [4] [µM] | Activity [5] | IC50 [6] [µM] | IC50 [7] [µM] | IC50 [8] [µM] | Activity [9] | survival at 50 mg/kg [10] [%] | survival at 50 mg/kg [11] [%] | Activity [12] | survival at 50 mg/kg [13] [%] | Activity [14] | Activity [15] | Activity [16]
1 | CN(C)CCNC(=O)COc1c2cccc1Cc1cccc(c1OCC(=O)NCCN(C)C)Cc1cccc(c1OCC(=O)NCCN(C)C)Cc1cccc(c1OCC(=O)NCCN(C)C)C2 [OTX-008] | inactive | 3.4 | > 5 | 1.5 | inactive | > 5 |  |  |  |  |  |  |  |  |  | 
2 | CC(C)(C)c1cc2c(OCc3cn(CCN)nn3)c(c1)Cc1cc(C(C)(C)C)cc(c1OCc1cn(CCN)nn1)Cc1cc(C(C)(C)C)cc(c1OCc1cn(CCN)nn1)Cc1cc(C(C)(C)C)cc(c1OCc1cn(CCN)nn1)C2 |  | 0.05 | 2.2 | 1 |  | > 5 | 2.6 | 1.1 | inactive | 25 | 100 |  |  |  |  | 
3 | CC(C)(C)c1cc2c(O)c(c1)Cc1cc(C(C)(C)C)cc(c1OCCNC(=N)N)Cc1cc(C(C)(C)C)cc(c1O)Cc1cc(C(C)(C)C)cc(c1OCCN)C2 | inactive | 4.1 | > 5 |  |  |  |  | 2.6 |  |  |  | inactive |  |  |  | 
4 | CN(C)CCNC(=O)COc1c2cc(C(C)(C)C)cc1Cc1cc(C(C)(C)C)cc(c1OCC(=O)NCCN(C)C)Cc1cc(C(C)(C)C)cc(c1OCC(=O)NCCN(C)C)Cc1cc(C(C)(C)C)cc(c1OCC(=O)NCCN(C)C)C2 |  | > 5 | 1.4 | 1.5 |  | 3.4 | > 5 | 0.6 |  |  |  |  |  |  |  | 
5 | CC(C)(C)c1cc2c(OCCCCN)c(c1)Cc1cc(C(C)(C)C)cc(c1OCCCCN)Cc1cc(C(C)(C)C)cc(c1OCCCCN)Cc1cc(C(C)(C)C)cc(c1OCCCCN)C2 |  | 1.3 | 0.1 | 0.5 |  | 4.5 | 0.5 | 0.2 |  |  |  |  |  |  |  | 
6 | CC(C)CCOc1c2cccc1Cc1cc(CCC(=O)O)cc(c1O)Cc1cccc(c1OCCC(C)C)Cc1cc(CCC(=O)O)cc(c1O)C2 | inactive | > 5 | > 5 |  | inactive |  |  |  |  |  |  | inactive |  |  |  | 
7 | CCCc1cc2c(OCC(=O)NCCN(C)C)c(c1)Cc1cc(CCC)cc(c1OCC(=O)NCCN(C)C)Cc1cc(CCC)cc(c1OCC(=O)NCCN(C)C)Cc1cc(CCC)cc(c1OCC(=O)NCCN(C)C)C2 | inactive | 4.4 | > 5 | 0.08 |  |  |  | 4.1 |  |  |  |  |  |  |  | 
8 | CC(C)CCOc1c2cc(CCC(=O)NCCN(C)C)cc1Cc1cc(CCC(=O)NCCN(C)C)cc(c1OCCC(C)C)Cc1cc(CCC(=O)NCCN(C)C)cc(c1OCCC(C)C)Cc1cc(CCC(=O)NCCN(C)C)cc(c1OCCC(C)C)C2 | inactive | > 5 | > 5 | 2.4 |  |  |  | 3.2 |  |  |  |  |  |  |  | 
9 | CC(C)(C)c1cc2c(OCCCCNC(=N)N)c(c1)Cc1cc(C(C)(C)C)cc(c1OCCCCNC(=N)N)Cc1cc(C(C)(C)C)cc(c1OCCCCNC(=N)N)Cc1cc(C(C)(C)C)cc(c1OCCCCNC(=N)N)C2 |  | 0.04 | 0.7 | 1 |  |  | 1.5 | 0.6 | inactive | 100 | 60 |  | 40 |  |  | 
10 | CC(C)(C)c1cc2c(OCC(=O)NCCN)c(c1)Cc1cc(C(C)(C)C)cc(c1OCC(=O)NCCN)Cc1cc(C(C)(C)C)cc(c1OCC(=O)NCCN)Cc1cc(C(C)(C)C)cc(c1OCC(=O)NCCN)C2 |  | 0.9 | 1.6 | 0.3 |  | 1.5 | 0.8 | 0.6 |  |  |  |  |  |  |  | 
11 | CC(C)Cc1cc2c(OCC(=O)NCCN(C)C)c(c1)Cc1cc(CC(C)C)cc(c1OCC(=O)NCCN(C)C)Cc1cc(C(C)C)cc(c1OCC(=O)NCCN(C)C)Cc1cc(CC(C)C)cc(c1OCC(=O)NCCN(C)C)C2 |  | 0.006 | 3.1 | 1 |  |  | 4.2 | 0.4 | inactive |  | 80 |  | 60 |  |  | 
12 | C=CCc1cc2c(OCC(=O)NCCN(C)C)c(c1)Cc1cc(CC(=C)C)cc(c1OCC(=O)NCCN(C)C)Cc1cc(CC=C)cc(c1OCC(=O)NCCN(C)C)Cc1cc(CC(=C)C)cc(c1OCC(=O)NCCN(C)C)C2 |  | 3.6 | 4.7 |  |  |  | > 5 | > 5 |  |  |  | inactive |  |  |  | 
13 | CCCc1cc2c(OCC(=O)NCCN(C)C)c(c1)Cc1cc(CCC)cc(c1OCC(=O)NCCN(C)C)Cc1cc(CCC)cc(c1OCC(=O)NCCN(C)C)Cc1cc(OCC(=O)NCCN(C)C)cc(c1CCC)C2 | inactive | 0.05 | 2.7 | 0.4 |  |  |  | 0.8 |  |  |  |  |  | inactive |  | 
14 | CC(C)(C)c1cc2c(O)c(c1)Cc1cc(C(C)(C)C)cc(c1OCCNC(=N)N)Cc1cc(C(C)(C)C)cc(c1O)Cc1cc(C(C)(C)C)cc(c1OCCNC(=N)N)C2 | inactive | > 5 |  |  |  |  |  | 4.4 |  |  |  | inactive |  |  |  | 
15 | NCCNC(=O)COc1c2cccc1Cc1cccc(c1O)Cc1cccc(c1OCC(=O)NCCN)Cc1cccc(c1O)C2 | inactive | > 5 |  |  |  |  |  | > 5 |  |  |  | inactive |  |  | inactive | 
16 | CC(C)(C)c1cc2c(OCc3cn(CCN)nn3)c(c1)Cc1cc(C(C)(C)C)cc(c1OCc1cn(CCN)nn1)Cc1cc(OCc3cnnn3CCN)cc(c1C(C)(C)C)Cc1cc(C(C)(C)C)cc(c1OCc1cn(CCN)nn1)C2 |  | 0.6 | 1.5 | 0.9 | inactive |  | 1 |  |  |  |  |  |  | inactive |  | 
17 | CC(C)(C)c1cc2c(OCCCCN)c(c1)Cc1cc(C(C)(C)C)cc(c1OCCCCNC(=N)N)Cc1cc(C(C)(C)C)cc(c1OCCCCNC(=N)N)Cc1cc(C(C)(C)C)cc(c1OCCCCNC(=N)N)C2 |  | 0.1 | 0.4 | 0.5 |  | 3.2 | 0.8 | 0.6 |  |  |  |  |  |  |  | 
18 | CCCc1cc2c(OCC(=O)NCCN(C)C)c(c1)Cc1cc(CC(C)C)cc(c1OCC(=O)NCCN(C)C)Cc1cc(CCC)cc(c1OCC(=O)NCCN(C)C)Cc1cc(CC(C)C)cc(c1OCC(=O)NCCN(C)C)C2 |  | 3.8 | 3.7 | 2.1 |  |  | > 5 | 3.1 |  |  |  |  |  |  |  | 
19 | CC(C)CCOc1c2cccc1Cc1cc(CCCOP(=O)(O)O)cc(c1O)Cc1cccc(c1OCCC(C)C)Cc1cc(CCCOP(=O)(O)O)cc(c1O)C2 | inactive | > 5 |  |  | inactive |  |  |  |  |  |  | inactive |  |  | inactive | 
20 | CC(C)CCOc1c2cccc1Cc1cc(CCCOS(=O)(=O)O)cc(c1O)Cc1cccc(c1OCCC(C)C)Cc1cc(CCCOS(=O)(=O)O)cc(c1O)C2 | inactive | 5 | 5 | 2.1 | inactive | 4.2 |  |  |  |  |  |  |  |  |  | 
21 | N=C(N)NCCOc1c2cccc1Cc1cccc(c1O)Cc1cccc(c1OCC(=O)NC(=N)N)Cc1cccc(c1O)C2 | inactive | 4.1 | 3.9 |  |  |  |  | > 5 |  |  |  | inactive |  |  |  | 
22 | CC(C)(C)c1cc2c(OCC(=O)NCCCn3cncn3)c(c1)Cc1cc(C(C)(C)C)cc(c1OCC(=O)NCCCn1cncn1)Cc1cc(C(C)(C)C)cc(c1OCC(=O)NCCCn1cncn1)Cc1cc(C(C)(C)C)cc(c1OCC(=O)NCCCn1cncn1)C2 | inactive |  |  |  | inactive |  |  |  |  |  |  | inactive |  |  | inactive | inactive
23 | CN(C)CCNC(=O)COc1c2cccc1Cc1cccc(c1O)Cc1cccc(c1OCC(=O)NCCN(C)C)Cc1cccc(c1O)C2 | inactive | > 5 | > 5 |  |  |  |  | > 5 |  |  |  | inactive |  |  |  | 
